Results reported in ChEMBL document CHEMBL2390926, “Identification of novel FLT3 kinase inhibitors” (Eur J Med Chem, 2013).
One block for each molecule: values may come before it. The source made the active and inactive calls. The rule behind the calls is not given here.

Experiments:
[1] = biological target: Platelet-derived growth factor receptor alpha (Homo sapiens) (UniProt P16234); assay: Inhibition of PDGFRalpha phosphorylation in human EOL-1 cells after 90 mins by Western blot analysis; type: cell-based; conditions: EOL1
Sequence of Platelet-derived growth factor receptor alpha (Homo sapiens) (P16234 whole entry): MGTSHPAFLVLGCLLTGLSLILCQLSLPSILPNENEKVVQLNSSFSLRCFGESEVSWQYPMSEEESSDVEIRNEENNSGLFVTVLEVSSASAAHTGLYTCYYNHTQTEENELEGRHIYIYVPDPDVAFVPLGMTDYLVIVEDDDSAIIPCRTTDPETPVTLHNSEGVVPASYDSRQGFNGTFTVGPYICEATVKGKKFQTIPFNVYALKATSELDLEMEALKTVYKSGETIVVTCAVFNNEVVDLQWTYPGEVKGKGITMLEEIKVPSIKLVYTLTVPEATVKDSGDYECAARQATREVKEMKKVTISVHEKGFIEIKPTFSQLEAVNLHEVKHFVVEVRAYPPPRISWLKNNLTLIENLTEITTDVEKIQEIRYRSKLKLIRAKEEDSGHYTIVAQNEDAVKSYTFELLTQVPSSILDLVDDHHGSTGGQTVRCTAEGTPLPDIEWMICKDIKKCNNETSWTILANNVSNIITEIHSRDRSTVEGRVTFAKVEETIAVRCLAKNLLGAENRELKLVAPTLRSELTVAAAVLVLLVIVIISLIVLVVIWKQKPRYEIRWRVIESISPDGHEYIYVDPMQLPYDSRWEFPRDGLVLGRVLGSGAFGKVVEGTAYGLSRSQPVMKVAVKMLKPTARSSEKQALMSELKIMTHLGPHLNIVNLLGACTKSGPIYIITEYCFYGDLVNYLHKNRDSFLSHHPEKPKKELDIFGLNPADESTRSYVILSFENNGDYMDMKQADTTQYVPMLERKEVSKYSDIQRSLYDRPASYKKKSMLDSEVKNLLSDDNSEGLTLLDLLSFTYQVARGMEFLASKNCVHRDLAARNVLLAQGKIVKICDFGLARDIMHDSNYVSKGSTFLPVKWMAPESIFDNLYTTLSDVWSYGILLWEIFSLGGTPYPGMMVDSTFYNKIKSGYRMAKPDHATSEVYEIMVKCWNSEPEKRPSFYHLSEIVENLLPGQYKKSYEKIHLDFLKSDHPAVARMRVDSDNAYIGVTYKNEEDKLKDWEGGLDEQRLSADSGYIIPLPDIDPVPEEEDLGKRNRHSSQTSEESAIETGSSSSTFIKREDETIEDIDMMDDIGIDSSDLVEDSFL
Outline: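 EOL-1 cells (FIP1L1-PDGFRA, RPMI/10% FBS) treated 90 min with increasing compound doses. Lysed in lysis buffer with 1 mM NaVO4 and protease inhibitors, reduced, and run on Bis-Tris 4–12% gels. Western blot for phospho-PDGFRα and phospho-STAT5, with total PDGFRα and STAT5 as loading controls.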

[2] = biological target: T1, Receptor-type tyrosine-protein kinase FLT3 (Mus musculus) (UniProt Q00342); assay: Inhibition of FLT3 phosphorylation in mouse Ba/F3 cells transfected with FLT3-ITD at 50 nM after 90 mins by Western blot analysis; type: cell-based; conditions: BaF3
T1 sequence (whole entry): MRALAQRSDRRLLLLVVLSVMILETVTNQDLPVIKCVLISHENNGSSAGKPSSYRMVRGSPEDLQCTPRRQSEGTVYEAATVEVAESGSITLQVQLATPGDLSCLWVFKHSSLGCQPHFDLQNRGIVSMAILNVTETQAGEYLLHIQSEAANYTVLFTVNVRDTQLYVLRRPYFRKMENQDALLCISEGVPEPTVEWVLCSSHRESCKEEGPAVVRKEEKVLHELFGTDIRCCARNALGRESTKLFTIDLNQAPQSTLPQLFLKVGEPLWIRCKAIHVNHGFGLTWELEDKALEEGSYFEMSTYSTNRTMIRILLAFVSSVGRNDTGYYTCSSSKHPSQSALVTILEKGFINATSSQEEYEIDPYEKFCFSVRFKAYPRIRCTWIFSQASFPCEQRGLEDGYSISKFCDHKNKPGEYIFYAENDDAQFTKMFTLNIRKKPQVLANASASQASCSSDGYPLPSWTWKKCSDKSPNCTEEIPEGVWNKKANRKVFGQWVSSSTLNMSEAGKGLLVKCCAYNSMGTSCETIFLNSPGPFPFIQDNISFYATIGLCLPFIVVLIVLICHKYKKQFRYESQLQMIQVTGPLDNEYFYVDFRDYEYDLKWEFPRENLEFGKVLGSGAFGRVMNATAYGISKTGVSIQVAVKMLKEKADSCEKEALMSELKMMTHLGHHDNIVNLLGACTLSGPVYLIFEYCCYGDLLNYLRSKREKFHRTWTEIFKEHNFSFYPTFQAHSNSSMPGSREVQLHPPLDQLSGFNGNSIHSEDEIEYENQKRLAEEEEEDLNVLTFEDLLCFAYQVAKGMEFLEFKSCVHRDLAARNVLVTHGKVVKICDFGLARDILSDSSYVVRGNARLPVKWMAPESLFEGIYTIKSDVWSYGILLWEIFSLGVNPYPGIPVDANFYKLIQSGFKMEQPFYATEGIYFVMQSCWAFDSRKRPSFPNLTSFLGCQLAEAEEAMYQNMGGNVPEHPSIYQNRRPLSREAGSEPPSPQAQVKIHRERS
Outline: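 Ba/F3-FLT3-ITD cells were treated for 90 min with increasing doses. They were lysed in buffer with 1 mM NaVO4 and protease inhibitors, then reduced and run on Bis-Tris 4–12% gels for Western blot. Phospho-FLT3 and phospho-STAT5 were detected, with total FLT3 and STAT5 as loading controls.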

[3] = system: KG-1; assay: Cytotoxicity against human KG1 cells after 24 hrs by plate reader analysis; type: functional, cell-based; conditions: KG-1, 24 h
Outline: (§1)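 Cells in RPMI 1640 with 10% FBS at 37 °C and 5% CO2 were seeded at 100,000 cells/ml. They were treated for 24 h at 8 concentrations (50–6400 nM), each in triplicate, with DMSO as negative control. Viable cells were measured by ATP-lite luminescence, and EC50 was taken from dose–response curves.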

[4] = system: MV4-11; assay: Cytotoxicity against human MV4-11 cells after 24 hrs by plate reader analysis; type: functional, cell-based; conditions: MV4-11, 24 h; outline: as §1
[5] = system: MOLM-13; assay: Cytotoxicity against human MOLM13 cells after 24 hrs by plate reader analysis; type: functional, cell-based; conditions: MOLM-13, 24 h; outline: as §1
[6] = system: EOL1; assay: Cytotoxicity against human EOL-1 cells after 24 hrs by plate reader analysis; type: functional, cell-based; conditions: EOL1, 24 h; outline: as §1
[7] = biological target: T2, Ephrin type-A receptor 8 (Homo sapiens) (UniProt P29322); assay: Inhibition of EPHA8 (unknown origin) transfected in mouse Ba/F3 cells up to 1 uM; type: cell-based; conditions: BaF3
T2 sequence (whole entry): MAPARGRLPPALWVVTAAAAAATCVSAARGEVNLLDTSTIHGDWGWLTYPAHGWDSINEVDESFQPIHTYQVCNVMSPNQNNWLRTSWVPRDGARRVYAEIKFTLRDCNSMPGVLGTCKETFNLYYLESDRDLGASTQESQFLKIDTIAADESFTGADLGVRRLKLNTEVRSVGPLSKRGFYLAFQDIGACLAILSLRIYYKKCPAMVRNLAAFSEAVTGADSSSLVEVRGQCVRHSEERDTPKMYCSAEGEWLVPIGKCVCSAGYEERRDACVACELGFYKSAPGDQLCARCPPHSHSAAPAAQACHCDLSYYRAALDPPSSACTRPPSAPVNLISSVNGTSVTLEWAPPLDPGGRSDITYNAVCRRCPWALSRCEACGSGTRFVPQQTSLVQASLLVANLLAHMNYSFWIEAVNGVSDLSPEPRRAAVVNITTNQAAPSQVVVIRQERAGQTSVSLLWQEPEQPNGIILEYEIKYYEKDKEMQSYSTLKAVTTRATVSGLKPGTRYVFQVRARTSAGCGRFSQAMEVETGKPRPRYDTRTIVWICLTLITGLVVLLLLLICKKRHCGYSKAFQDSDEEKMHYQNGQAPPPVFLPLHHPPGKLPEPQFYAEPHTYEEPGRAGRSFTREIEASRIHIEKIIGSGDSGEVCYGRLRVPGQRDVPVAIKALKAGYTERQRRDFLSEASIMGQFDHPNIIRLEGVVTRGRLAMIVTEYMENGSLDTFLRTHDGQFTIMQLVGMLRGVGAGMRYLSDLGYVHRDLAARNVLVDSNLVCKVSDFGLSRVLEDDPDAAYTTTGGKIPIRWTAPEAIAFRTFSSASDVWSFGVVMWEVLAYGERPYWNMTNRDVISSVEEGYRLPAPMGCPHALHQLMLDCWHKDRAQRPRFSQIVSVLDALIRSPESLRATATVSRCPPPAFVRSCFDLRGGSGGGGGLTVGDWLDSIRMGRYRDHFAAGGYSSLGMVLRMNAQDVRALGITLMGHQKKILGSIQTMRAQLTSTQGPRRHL

[8] = biological target: Ephrin type-A receptor 5 (Homo sapiens) (UniProt P54756); assay: Inhibition of EPHA5 (unknown origin) transfected in mouse Ba/F3 cells up to 1 uM; type: cell-based; conditions: BaF3
Sequence of Ephrin type-A receptor 5 (Homo sapiens) (P54756 whole entry): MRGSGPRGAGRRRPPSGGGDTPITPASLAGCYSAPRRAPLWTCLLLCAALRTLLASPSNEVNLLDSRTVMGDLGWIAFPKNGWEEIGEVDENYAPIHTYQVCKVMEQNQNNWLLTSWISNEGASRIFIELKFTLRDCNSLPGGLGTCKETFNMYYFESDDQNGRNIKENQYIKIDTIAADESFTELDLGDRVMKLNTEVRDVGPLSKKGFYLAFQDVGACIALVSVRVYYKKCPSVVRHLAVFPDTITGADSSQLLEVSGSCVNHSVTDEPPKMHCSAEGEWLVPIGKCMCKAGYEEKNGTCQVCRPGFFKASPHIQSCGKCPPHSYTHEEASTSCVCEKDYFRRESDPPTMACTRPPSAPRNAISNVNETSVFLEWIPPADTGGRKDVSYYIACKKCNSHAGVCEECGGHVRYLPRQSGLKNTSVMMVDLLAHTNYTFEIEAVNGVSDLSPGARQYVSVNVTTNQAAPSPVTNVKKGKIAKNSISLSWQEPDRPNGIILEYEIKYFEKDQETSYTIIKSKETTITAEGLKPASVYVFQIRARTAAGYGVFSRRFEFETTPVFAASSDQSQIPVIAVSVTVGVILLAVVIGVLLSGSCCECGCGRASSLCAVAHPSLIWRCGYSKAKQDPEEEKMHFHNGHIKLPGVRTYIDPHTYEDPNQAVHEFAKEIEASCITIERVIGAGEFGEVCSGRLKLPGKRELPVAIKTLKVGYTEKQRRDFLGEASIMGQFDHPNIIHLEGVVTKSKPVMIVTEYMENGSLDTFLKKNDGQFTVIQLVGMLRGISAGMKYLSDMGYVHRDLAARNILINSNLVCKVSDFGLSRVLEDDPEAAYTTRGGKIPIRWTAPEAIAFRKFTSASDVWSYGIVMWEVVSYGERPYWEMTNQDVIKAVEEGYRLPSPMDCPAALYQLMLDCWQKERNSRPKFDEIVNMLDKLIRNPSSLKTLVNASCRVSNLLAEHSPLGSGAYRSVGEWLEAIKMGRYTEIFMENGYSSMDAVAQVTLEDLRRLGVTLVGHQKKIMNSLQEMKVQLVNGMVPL

[9] = biological target: Tyrosine-protein kinase ABL2 (Homo sapiens) (UniProt P42684); assay: Inhibition of ABL2 (unknown origin) transfected in mouse Ba/F3 cells up to 1 uM; type: cell-based; conditions: BaF3
Sequence of Tyrosine-protein kinase ABL2 (Homo sapiens) (P42684 whole entry): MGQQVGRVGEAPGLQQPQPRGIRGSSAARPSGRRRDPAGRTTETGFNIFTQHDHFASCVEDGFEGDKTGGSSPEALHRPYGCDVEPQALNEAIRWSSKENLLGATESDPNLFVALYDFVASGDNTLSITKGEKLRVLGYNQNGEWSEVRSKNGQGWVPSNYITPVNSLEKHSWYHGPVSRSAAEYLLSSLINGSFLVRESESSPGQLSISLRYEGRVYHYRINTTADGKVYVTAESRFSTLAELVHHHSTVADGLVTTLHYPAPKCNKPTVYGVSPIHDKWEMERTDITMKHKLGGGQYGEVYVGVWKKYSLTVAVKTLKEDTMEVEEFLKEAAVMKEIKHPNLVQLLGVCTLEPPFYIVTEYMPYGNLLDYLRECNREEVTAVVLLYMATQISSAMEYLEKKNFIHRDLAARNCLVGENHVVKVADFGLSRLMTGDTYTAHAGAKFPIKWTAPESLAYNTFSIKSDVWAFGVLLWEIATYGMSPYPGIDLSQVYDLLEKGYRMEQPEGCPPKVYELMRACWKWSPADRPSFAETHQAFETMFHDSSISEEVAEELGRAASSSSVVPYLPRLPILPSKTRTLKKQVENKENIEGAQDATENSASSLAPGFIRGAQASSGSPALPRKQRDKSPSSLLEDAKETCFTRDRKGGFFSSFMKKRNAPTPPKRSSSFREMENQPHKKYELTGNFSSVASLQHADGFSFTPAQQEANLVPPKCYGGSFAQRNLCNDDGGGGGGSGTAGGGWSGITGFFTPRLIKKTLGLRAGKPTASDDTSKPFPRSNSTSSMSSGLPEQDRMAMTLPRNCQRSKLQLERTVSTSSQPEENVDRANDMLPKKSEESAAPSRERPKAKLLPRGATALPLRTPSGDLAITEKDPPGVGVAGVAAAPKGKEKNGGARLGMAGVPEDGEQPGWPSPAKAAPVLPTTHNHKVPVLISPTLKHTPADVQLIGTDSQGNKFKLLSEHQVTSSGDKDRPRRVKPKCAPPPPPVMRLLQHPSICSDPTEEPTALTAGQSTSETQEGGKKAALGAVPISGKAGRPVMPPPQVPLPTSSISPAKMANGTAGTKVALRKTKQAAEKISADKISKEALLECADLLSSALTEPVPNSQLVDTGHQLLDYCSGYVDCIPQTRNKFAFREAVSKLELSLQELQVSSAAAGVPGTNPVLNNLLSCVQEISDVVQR

- inhibition [1]: inactive
SMILES: Cc1ccc(-c2cc(NC(=O)c3ccc(F)cc3)[nH]n2)cc1

- inhibition [2]: Active
SMILES: COc1ccc(C(=O)Nc2cc(-c3ccccc3)[nH]n2)cc1
- EC50 [3]: 15 µM
- EC50 [4]: 142 nM
- EC50 [5]: 292 nM
- EC50 [6]: 70 nM

- inhibition [7]: inactive
- inhibition [8]: inactive
- inhibition [9]: inactive
SMILES: Fc1ccc(-c2n[nH]cc2-c2ccncc2)cc1Cl
